Among the data in ChEMBL document CHEMBL4406852, “Combating fluconazole-resistant fungi with novel β-azole-phenylacetone derivatives” (Eur J Med Chem, 2019) are MIC values, retold here.

Common to all, as to assay type: functional
Test [1] has as its system Candida albicans. Put plainly: Antifungal activity against Candida albicans GIM 2.194 assessed as reduction in fungal growth incubated for 24 hrs by serial dilution method. The conditions noted are these: GIM 2.194, 24 h. Summed up:
(§1)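 MIC by CLSI broth microdilution in RPMI 1640 buffered to pH 7.0 with MOPS. Compounds dissolved in DMSO and serially diluted to final 0.03–16 or 0.125–64 µg/mL. Inoculum 1–5 × 10^3 CFU/mL. Incubation 35 °C, 24 h. Drug-free growth and fungus-free blank controls. MIC is the lowest concentration preventing visible growth.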

The subject of test [2] is Candida albicans. Put plainly: Antifungal activity against Candida albicans SC5314 assessed as reduction in fungal growth incubated for 24 hrs by serial dilution method. As to conditions: SC5314, 24 h. Summed up:
as §1

In another test the test system is Candida tropicalis. Put plainly: Antifungal activity against Candida tropicalis GIM 2.183 assessed as reduction in fungal growth incubated for 24 hrs by serial dilution method. As to conditions: GIM 2.183, 24 h. Summed up:
as §1

Another test concerns Candida parapsilosis. Put plainly: Antifungal activity against Candida parapsilosis GIM 2.190 assessed as reduction in fungal growth incubated for 24 hrs by serial dilution method. The conditions noted are these: Lodderomyces parapsilosis, GIM 2.190, 24 h. Summed up: as §1
Another test deals with Nakaseomyces glabratus. Put plainly: Antifungal activity against Candida glabrata assessed as reduction in fungal growth incubated for 24 hrs by serial dilution method. Summed up: as §1
The subject of test [3] is Candida albicans. Put plainly: Antifungal activity against fluconazole-resistant Candida albicans CaR assessed as reduction in fungal growth incubated for 24 hrs by serial dilution method. Summed up: (§2)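 Fluconazole-resistant C. albicans clinical isolates (17# and CaR from AIDS patients; 632, 901, 904 from clinic) tested by CLSI broth dilution MIC in RPMI 1640 buffered to pH 7.0 with MOPS. Compounds dissolved in DMSO, serially diluted to final 0.03–16 or 0.125–64 μg/mL; inoculum 1–5 × 10^3 CFU/mL; 35 °C, 24 h. MIC = lowest concentration inhibiting visible growth; fluconazole and itraconazole as controls.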

Test [4] has as its system Candida albicans. Put plainly: Antifungal activity against fluconazole-resistant Candida albicans 904 assessed as reduction in fungal growth incubated for 24 hrs by serial dilution method. As to conditions: Candida albicans, 904, 24 h. Summed up: as §2
In test [5] the test system is Candida albicans. The test can be described thus: Antifungal activity against fluconazole-resistant Candida albicans 632 assessed as reduction in fungal growth incubated for 24 hrs by serial dilution method. As to conditions: Candida albicans, 632, 24 h. Summed up:
as §2

In test [6] the test system is Candida albicans. Put plainly: Antifungal activity against fluconazole-resistant Candida albicans 17 assessed as reduction in fungal growth incubated for 24 hrs by serial dilution method. As to conditions: Candida albicans, 17, 24 h. Summed up:
as §2

The subject of test [7] is Candida albicans. Put plainly: Antifungal activity against fluconazole-resistant Candida albicans 901 assessed as reduction in fungal growth incubated for 24 hrs by serial dilution method. The conditions noted are these: Candida albicans, 901, 24 h. Summed up:
as §2

Converted amounts (≈) assume the structure as drawn.

For orientation: MIC means the smallest concentration in the dilution series that meets the test's criterion for growth inhibition. For `Cc1ccc(-c2ccc(C(=O)NC(Cn3ccnc3)C(=O)c3ccccc3)cc2)cc1` (stereo not given), the MIC in the test with Candida albicans [1] is above 16 µg/mL; with Candida albicans [2], 2 µg/mL (≈ 4.88 µM); in the test with Candida tropicalis, above 16 µg/mL; in the test with Candida parapsilosis, above 64 µg/mL; in the test with Nakaseomyces glabratus, above 64 µg/mL.
Consider `O=C(NC(Cn1ccnc1)C(=O)c1cccc(F)c1)c1ccc(-c2ccccc2)cc1` (stereo not given), for which the MIC in the test on Candida albicans [1] is 0.125 µg/mL (≈ 0.302 µM); with Candida albicans [3], above 64 µg/mL; with Candida albicans [2], 0.06 µg/mL (≈ 0.145 µM); in the test with Candida albicans [4], 0.5 µg/mL (≈ 1.21 µM); in the test with Candida albicans [5], 1 µg/mL (≈ 2.42 µM); in the test with Candida albicans [6] it was above 64 µg/mL. For the same compound, the MIC is 0.25 µg/mL (≈ 0.605 µM) in the test on Candida tropicalis, 0.5 µg/mL (≈ 1.21 µM) with Candida parapsilosis, 1 µg/mL (≈ 2.42 µM) in the test on Nakaseomyces glabratus and 0.25 µg/mL (≈ 0.605 µM) in the test with Candida albicans [7].
As for `O=C(NC(Cn1ccnc1)C(=O)c1ccccc1F)c1ccc(-c2ccccc2)cc1F` (stereo not given), the MIC in the test on Candida albicans [1] is 1 µg/mL (≈ 2.32 µM); with Candida albicans [3], 4 µg/mL (≈ 9.27 µM); in the test on Candida albicans [2], 0.5 µg/mL (≈ 1.16 µM); with Candida albicans [4], 2 µg/mL (≈ 4.64 µM); with Candida albicans [5], 8 µg/mL (≈ 18.5 µM); in the test on Candida albicans [6], 8 µg/mL (≈ 18.5 µM). The MIC is 1 µg/mL (≈ 2.32 µM) with Candida tropicalis, 1 µg/mL (≈ 2.32 µM) in the test on Candida parapsilosis, above 64 µg/mL in the test with Nakaseomyces glabratus and above 64 µg/mL in the test with Candida albicans [7].
Take `O=C(NC(Cn1ccnc1)C(=O)c1ccc(Cl)cc1)c1ccc(-c2ccccc2)cc1` (stereo not given): the MIC with Candida albicans [1] is 0.125 µg/mL (≈ 0.291 µM); with Candida albicans [3], above 64 µg/mL; with Candida albicans [2], 0.06 µg/mL (≈ 0.14 µM); in the test on Candida albicans [4] it was 2 µg/mL (≈ 4.65 µM); with Candida albicans [5], 4 µg/mL (≈ 9.3 µM); in the test on Candida albicans [6], above 64 µg/mL. For the same compound, the MIC with Candida tropicalis stood at 0.06 µg/mL (≈ 0.14 µM); in the test with Candida parapsilosis, 0.25 µg/mL (≈ 0.582 µM); in the test with Nakaseomyces glabratus it was 0.5 µg/mL (≈ 1.16 µM); in the test with Candida albicans [7], 2 µg/mL (≈ 4.65 µM).
As to `O=C(NC(Cn1ccnc1)C(=O)c1ccccc1)c1ccc(-c2ccc(Cl)cc2)cc1` (stereo not given), the MIC in the test with Candida albicans [1] is above 16 µg/mL; in the test on Candida albicans [2], 0.5 µg/mL (≈ 1.16 µM); in the test on Candida tropicalis it was above 16 µg/mL; with Candida parapsilosis, above 64 µg/mL; in the test on Nakaseomyces glabratus it was above 64 µg/mL.
In the case of `O=C(NC(Cn1ccnc1)C(=O)c1cccc(Cl)c1)c1ccc(-c2ccccc2)cc1F` (stereo not given), the MIC with Candida albicans [1] was 0.125 µg/mL (≈ 0.279 µM); in the test on Candida albicans [3], above 64 µg/mL; in the test with Candida albicans [2] it was 0.06 µg/mL (≈ 0.134 µM); with Candida albicans [4], above 64 µg/mL; in the test with Candida albicans [5] it was above 64 µg/mL; in the test with Candida albicans [6] it was above 64 µg/mL. Also, the MIC in the test on Candida tropicalis was 0.03 µg/mL (≈ 0.067 µM); in the test with Candida parapsilosis, 0.125 µg/mL (≈ 0.279 µM); in the test with Nakaseomyces glabratus, 0.25 µg/mL (≈ 0.558 µM); with Candida albicans [7] it was above 64 µg/mL.
In the case of `O=C(NC(Cn1ccnc1)C(=O)c1ccccc1)c1ccc(-c2ccccc2)cc1Cl` (stereo not given), the MIC in the test with Candida albicans [1] was above 16 µg/mL; in the test on Candida albicans [2], 8 µg/mL (≈ 18.6 µM); in the test with Candida tropicalis, above 16 µg/mL; with Candida parapsilosis it was above 64 µg/mL; with Nakaseomyces glabratus, above 64 µg/mL.
Take `Cc1ccccc1-c1ccc(C(=O)NC(Cn2ccnc2)C(=O)c2ccccc2)cc1` (stereo not given): the MIC in the test on Candida albicans [1] was above 16 µg/mL; with Candida albicans [2] it was above 16 µg/mL; with Candida tropicalis it was above 16 µg/mL; with Candida parapsilosis, above 64 µg/mL; with Nakaseomyces glabratus, above 64 µg/mL.
In the case of `O=C(NC(Cn1ccnc1)C(=O)c1ccc(F)cc1)c1ccc(-c2ccccc2)c(F)c1` (stereo not given), the MIC with Candida albicans [1] is 0.25 µg/mL (≈ 0.579 µM); in the test on Candida albicans [3] it was above 64 µg/mL; with Candida albicans [2] it was 0.06 µg/mL (≈ 0.139 µM); in the test with Candida albicans [4], 4 µg/mL (≈ 9.27 µM); with Candida albicans [5], 4 µg/mL (≈ 9.27 µM); in the test on Candida albicans [6], above 64 µg/mL. The MIC with Candida tropicalis is 0.25 µg/mL (≈ 0.579 µM); in the test with Candida parapsilosis, 0.25 µg/mL (≈ 0.579 µM); with Nakaseomyces glabratus, 0.5 µg/mL (≈ 1.16 µM); in the test on Candida albicans [7], above 64 µg/mL.
As to `O=C(NC(Cn1ccnc1)C(=O)c1ccccc1)c1ccc(-c2ccccc2Cl)cc1` (stereo not given), the MIC with Candida albicans [1] is above 16 µg/mL; in the test with Candida albicans [2], 2 µg/mL (≈ 4.65 µM); in the test on Candida tropicalis, above 16 µg/mL; in the test on Candida parapsilosis, above 64 µg/mL; in the test with Nakaseomyces glabratus, 4 µg/mL (≈ 9.3 µM).
For `O=C(NC(Cn1ccnc1)C(=O)c1ccccc1)c1ccc(-c2ccccc2)c(F)c1` (stereo not given), the MIC with Candida albicans [1] was 0.125 µg/mL (≈ 0.302 µM); in the test on Candida albicans [3], above 64 µg/mL; in the test on Candida albicans [2], 0.06 µg/mL (≈ 0.145 µM); in the test with Candida albicans [4], 2 µg/mL (≈ 4.84 µM); in the test with Candida albicans [5], 2 µg/mL (≈ 4.84 µM); with Candida albicans [6] it was above 64 µg/mL. For the same compound, the MIC in the test with Candida tropicalis is 0.06 µg/mL (≈ 0.145 µM); in the test with Candida parapsilosis it was 0.125 µg/mL (≈ 0.302 µM); in the test with Nakaseomyces glabratus, 0.25 µg/mL (≈ 0.605 µM); in the test with Candida albicans [7], 0.25 µg/mL (≈ 0.605 µM).
As to `O=C(NC(Cn1ccnc1)C(=O)c1ccccc1)c1ccc(-c2ccc(F)cc2)cc1` (stereo not given), the MIC with Candida albicans [1] was above 16 µg/mL; in the test on Candida albicans [2] it was 4 µg/mL (≈ 9.67 µM); in the test on Candida tropicalis, 8 µg/mL (≈ 19.3 µM); with Candida parapsilosis it was above 64 µg/mL; in the test on Nakaseomyces glabratus, above 64 µg/mL.
Consider `O=C(NC(Cn1ccnc1)C(=O)c1ccccc1F)c1ccc(-c2ccccc2)c(F)c1` (stereo not given), for which the MIC with Candida albicans [1] was 0.5 µg/mL (≈ 1.16 µM); in the test on Candida albicans [3], above 64 µg/mL; in the test with Candida albicans [2], 0.5 µg/mL (≈ 1.16 µM); in the test on Candida albicans [4] it was 0.25 µg/mL (≈ 0.579 µM); in the test with Candida albicans [5] it was 1 µg/mL (≈ 2.32 µM); in the test on Candida albicans [6], above 64 µg/mL. Moreover, the MIC was 4 µg/mL (≈ 9.27 µM) in the test with Candida tropicalis, 2 µg/mL (≈ 4.64 µM) in the test with Candida parapsilosis, above 64 µg/mL with Nakaseomyces glabratus and 0.25 µg/mL (≈ 0.579 µM) with Candida albicans [7].
